Compound activity (PubChem BioAssay)
Shown are actives, neighbours in structure and some others; about 1.9% of the full set was active somewhere.
CHRM5 PAM – potentiates acetylcholine response at human M5 receptor; AID 624038; CHO-K1 hM5, Fluo-8 calcium, ACh EC20 PAM; 0% = ACh EC20, 100% = ACh EC100; hit rate 0.3% among 360,000; P08912; activation, % at 3 µM;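 active means activation above the run cutoff, the mean activation of all test compounds plus 3 SD, cut at about 18% in these data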
Target sequence (P08912 whole entry, looked up): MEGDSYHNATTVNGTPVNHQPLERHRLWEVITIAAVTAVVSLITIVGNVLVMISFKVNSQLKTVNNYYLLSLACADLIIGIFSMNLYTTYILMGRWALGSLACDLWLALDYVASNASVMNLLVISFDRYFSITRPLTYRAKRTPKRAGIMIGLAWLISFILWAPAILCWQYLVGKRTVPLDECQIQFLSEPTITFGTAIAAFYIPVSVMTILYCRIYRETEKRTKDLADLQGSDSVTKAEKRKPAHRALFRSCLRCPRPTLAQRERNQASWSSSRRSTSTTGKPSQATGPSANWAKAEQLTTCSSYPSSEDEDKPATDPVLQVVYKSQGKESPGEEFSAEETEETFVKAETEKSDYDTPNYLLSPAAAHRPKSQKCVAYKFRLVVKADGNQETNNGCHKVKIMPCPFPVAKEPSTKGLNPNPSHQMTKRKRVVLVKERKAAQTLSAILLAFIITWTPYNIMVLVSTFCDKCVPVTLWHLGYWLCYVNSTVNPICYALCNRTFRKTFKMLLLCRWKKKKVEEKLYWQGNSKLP
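Probe or stimulus: acetylcholine, EC20 level; Assay system: human M5 receptor in CHO-K1 cells; Schedule: compound preincubation 140 s before EC20 acetylcholine addition; Technique: intracellular calcium via Fluo-8 fluorescence; Dosing: single-point, 3 µM nominal; Read-out basis: percent activation from peak-over-basal fluorescence ratio, scaled EC20-to-EC100 acetylcholine; Repeats: one well per compound, no replicates.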
CHRM4 PAM – potentiates acetylcholine response at human M4 receptor; CHO-K1 hM4/Gqi5, Fluo-8 calcium fluorescence, ACh EC20; 0% = ACh EC20, 100% = maximal ACh; activation, % at 3 µM; hit rate 0.4% among 360,000;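 active means activation above its plate's cutoff, the mean activation of sample wells plus 3 SD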
CHRM4 antagonist – blocks acetylcholine activation of human M4 receptor; CHO-hM4 cells, ACh EC80, Fluo-8 calcium fluorescence; hit rate 0.73% among 360,000; P08173; inhibition, % at 3 µM;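 active means inhibition above its plate's cutoff, the mean inhibition of sample wells plus 3 SD, cut at about 27% in these data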;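 further: 0% = acetylcholine EC80 with DMSO and 100% = DMSO without agonist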
CHRM5 antagonist – CHRM5 antagonism in calcium assay; P08912; CHO-hM5 cells, Fluo-8 calcium fluorescence, ACh EC80; inhibition, % at 3 µM; hit rate 0.59% among 360,000; AID 624040;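 active means inhibition above a per-plate cutoff, the mean of that plate's test compounds plus 3 SD, cut at about 27% in these data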;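 further: 0% = acetylcholine EC80 with DMSO and 100% = DMSO without agonist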
CHRM5 agonist – agonists of human muscarinic M5 receptor (CHRM5). P08912. activation, % at 3 µM. AID 624037. CHO-K1 hM5 cells, Fluo-8 calcium fluorescence; 0% DMSO wells, 100% maximal acetylcholine response. hit rate 0.19% among 360,000;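 active means activation above the run's mean over test compounds plus 3 SD, cut at about 23% in these data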;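 further: signal is peak over basal fluorescence ratio across the kinetic read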
CHRM4 agonist – agonists of human muscarinic M4 receptor (CHRM4); hit rate 0.14% among 360,000; activation, % at 3 µM; CHO-K1 hM4/Gqi5, Fluo-8 calcium fluorescence; vehicle 0%, full acetylcholine response 100%; P08173; AID 624127;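 active means activation above the run mean over all test wells plus 3 SD, cut at about 32% in these data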;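 further: peak over basal fluorescence ratio per well then scaled between controls; 0% = DMSO wells and 100% = acetylcholine at EC100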
* marks the source's active call; other numbers are inactive results.

SMILES | CHRM5 PAM | CHRM4 PAM | CHRM4 antagonist | CHRM5 antagonist | CHRM5 agonist | CHRM4 agonist
CCOc1cc(-c2noc(N)c2C#N)cc(OCC)c1OCC | -3.4 | 3.9 | -4.5 | -0.6 | -4.5 | 0.1
C/C=C(\C)C(=O)OC1[C@H](OC(C)=O)C2(CO)C(CC1(C)C)C1=CCC3C4(C)CCC(O[C@@H]5O[C@H](C(=O)O)[C@@H](O[C@@H]6O[C@H](CO)[C@@H](O)[C@H](O)[C@H]6O)[C@H](O)[C@H]5O[C@H]5O[C@H](CO)[C@@H](O)[C@H](O)[C@H]5O)[C@](C)(CO)C4CCC3(C)[C@]1(C)C[C@H]2O (stereo partly specified) | -25.7 | -19.4 | 90.7* | 82.5* | 91.8* | 133.4*
N#Cc1c(Cl)nsc1NN | -19.8 | -17.0 | 23.3 | 30.9* | 10.3 | 19.5
Cc1cccc(-c2nc(C#N)c(NCc3ccco3)o2)c1 | -2.8 | 1.6 | 0.9 | 9.8 | -5.7 | 0.0
Cc1cc(C(=O)COC(=O)c2ccc3c(c2)NC(=O)CS3)c(C)n1CCc1ccc(Cl)cc1 | 0.2 | -3.0 | -0.2 | -2.2 | 0.6 | 4.3
CN(C)NC(=S)NC1CCS(=O)(=O)C1 (stereo unspecified) | 21.1* | 5.0 | -9.0 | -10.4 | 3.6 | 0.3
CNC(=O)c1cc(C(=O)c2ccc(C(F)(F)F)cc2)c[nH]1 | -5.8 | -16.5 | 43.5* | 5.3 | 2.1 | 4.0
COc1cc2c(cc1OC)CN(C(=O)c1ccc(S(=O)(=O)N3CCCCC3)cc1)CC2 | -2.5 | 10.7 | -9.0 | 4.2 | -4.1 | 1.9
CCN(C(=O)COC(=O)c1c(C)c(-c2ccccc2)nc2ccccc12)C1CCS(=O)(=O)C1 (stereo unspecified) | -1.6 | -6.7 | 5.4 | -2.2 | 25.1* | 7.5
O=C(Oc1cccc2c(OC(=O)N3CCOCC3)cccc12)N1CCOCC1 | 8.1 | 7.5 | 13.9 | -6.0 | 0.9 | -0.1
COC(=O)c1ccc(CN2C(=O)NC(CC(C)C)C2=O)cc1 (stereo unspecified) | 2.5 | 10.0 | -2.5 | 7.4 | -1.3 | 4.5
Cc1ccc(OCC(O)CN2C(=O)NC(C)(C)C2=O)c(C)c1 (stereo unspecified) | 7.9 | 19.1* | -7.2 | 0.3 | 4.0 | 2.6
COc1ccc(S(=O)(=O)N2CCCCC2)cc1NC(=O)CN(Cc1ccco1)Cc1ccco1 | -44.1 | -15.0 | 26.6* | 43.5* | -3.2 | 20.1
Cc1noc(C)c1C(=O)Nc1ccccc1C(=O)NCCc1ccccc1 | -5.0 | -4.4 | -3.9 | 8.7 | -0.9 | 12.2
O=C(CS(=O)(=O)c1ccc(Cl)cc1)Nc1nnc(-c2cccs2)o1 | 5.6 | 3.1 | -2.0 | -1.5 | -1.7 | -0.1
CCCCN(C(=O)C1CCCO1)c1c(N)n(CCC)c(=O)[nH]c1=O (stereo unspecified) | 10.4 | -0.2 | -6.4 | 4.4 | 2.8 | -1.3
CC(=O)c1cccc(N=C2NC(=O)CS2)c1 | 0.1 | 4.3 | 13.6 | 5.7 | -0.9 | -0.3
CCN(CC)CCN1C(=O)/C(=C\c2ccc(Cl)c([N+](=O)[O-])c2)SC1=Nc1ccc(OC)cc1 | 1.2 | -18.3 | 19.5 | 29.8* | -3.6 | 3.2
O=C(NCCO)C(=O)Nc1cc2c3c(c1)CC(=O)N3CCC2 | 8.4 | 14.3* | 1.3 | 1.5 | -4.1 | -0.7
CCn1cc(C(=O)NCCCN(CC(C)C)CC(C)C)c(=O)c2cc(S(=O)(=O)N(C)C3CCCCC3)ccc21 | 0.2 | -4.3 | 2.3 | -0.4 | -8.6 | -0.2
CC(NC(=O)c1cc(S(=O)(=O)N2CCOCC2)ccc1F)c1ccc(-n2ccnc2)cc1 (stereo unspecified) | -0.3 | -4.8 | 14.6 | 17.3 | -4.9 | -0.2
O=C1NC2(CCCCCC2)C(=O)N1Cc1ccccc1F | -2.0 | -2.6 | 10.7 | 9.6 | -4.2 | -0.1
CCOc1ccc(-c2nnc(-c3ccncc3)o2)cc1 | 41.5* | 25.1* | -15.3 | -14.0 | -7.3 | 4.0
Cc1ccc(C2(c3ccccc3)NC(=O)N(CC(=O)NCc3ccco3)C2=O)cc1C (stereo unspecified) | 18.1* | -2.7 | -1.2 | -10.6 | -9.7 | -0.7
Cc1cccc(C)c1OC(=O)CCN1C(=O)C2C3C=CC(C4CC34)C2C1=O (stereo unspecified) | -7.7 | -7.4 | 3.9 | 4.6 | 3.1 | 4.8
SMILES | CHRM5 PAM | CHRM4 PAM | CHRM4 antagonist | CHRM5 antagonist | CHRM5 agonist | CHRM4 agonist
O=C1NC[C@@H](Cc2cccc3ccccc23)N(CC2CCCCC2)C1=O | 22.4* | 6.6 | -0.8 | -17.4 | 1.7 | 0.6
C[C@H]1c2cccc(O)c2C(O)=C2C(=O)[C@]3(O)C(O)=C(C(N)=O)C(=O)[C@@H](N(C)C)[C@@H]3[C@@H](O)[C@@H]21 | -15.3 | -2.9 | 7.9 | 6.9 | 27.4* | 0.3
CN(CCOc1ccccc1)S(=O)(=O)c1ccccc1C#N | 1.0 | 0.7 | 3.9 | 9.7 | -4.1 | 1.4
CCOC(=O)N1CCC(N2C(=O)c3ccc(C(=O)O)cc3C2=O)CC1 | 21.1* | 4.1 | -3.3 | -4.1 | -3.3 | 0.8
O=C(NCCCN1CCCC1=O)c1cccc(S(=O)(=O)N2CCN(c3ccc(F)cc3)CC2)c1 | -3.1 | -2.5 | -11.6 | 6.2 | -1.9 | 4.7
COC(=O)NNC(=O)c1ccc(Cl)cc1Cl | 0.7 | -3.1 | 3.2 | -1.9 | 0.9 | -0.1
CC(C)Cn1c(N)c(C=O)c(=O)n(C)c1=O | 18.1* | -2.2 | 0.3 | 2.2 | 6.4 | -0.2
CCCCCN1C(=O)Cn2c(nc3ccccc3c2=O)C1C (stereo unspecified) | 18.2* | 9.9 | -12.9 | -19.0 | 3.9 | 2.5
